SKKanGAS inh: S. pyogenes SKKanGAS growth inhibitors in kanamycin, primary screen, streptokinase expression inhibitor project, SKKanGAS strain, BacTiter-Glo luminescence; 6 h; inhibition, % at 7.5 µM; 300,000 compounds, 1.3% hits;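 active = mean replicate score, as percent of positive control median, at least 50; inconclusive = mean below 50 but one replicate at or above 50; inactive = mean and every replicate below 50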;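 also: strain carries kanamycin resistance gene driven by streptokinase promoter and grows in 40 µg/ml kanamycin; loss of luminescence reflects streptokinase promoter inhibition or plain growth inhibition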
CSC inhib: cancer stem cell viability inhibitors, primary screen, luminescence; cancer stem cell-like cells viability; inhibition, % at 7.5 µM; AID 2717, 2010; 300,000 compounds, 1.1% hits; in the data active = inhibition above about 75%; inconclusive = no clear call, values can overlap the other calls; tested in HMLE shEcad cells
Beta cell apopt: inhibitors of cytokine-induced beta cell apoptosis, primary screen, luminescence | protection from apoptosis, % (test concentration not listed) | AID 435005, 2010 | INS-1E cytokine-induced death, ATP luminescence, 48 h; percent of positive-control rescue, neutral wells zero | 300,000 compounds, 0.8% hits;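 active = Every replicate reaches about 75%, or at least half do and their mean reaches it too, limit read from the data; inconclusive = At least half of replicates reach the limit but their mean does not; inactive = Under half of replicates reach the limit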;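 also: higher means more ATP so stronger rescue from cytokine killing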
Lmaj promast: Leishmania major promastigote growth inhibition, primary screen | Leishmania major promastigotes, resazurin fluorescence viability | inhibition, % at 10 µM | 200,000 compounds, 9% hits | AID 1063, 2008; in the data active = inhibition above about 50%;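 also: promastigotes grown with compound for 44 hours at 28 °C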
T cruzi inh: inhibitors of intracellular T. cruzi growth, primary screen, luminescence, NIH3T3 host cells; T. cruzi beta-gal in NIH3T3, 90 h; inhibition, % (test concentration not listed); 300,000 compounds, 1.4% hits; AID 1885, 2009;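 active = mean inhibition across valid replicates above about 55%, limit read from the data; inconclusive = mean below that limit but half or more replicates reach it; inactive = mean below it, under half of replicates reach it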;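 also: signal also drops with host cell toxicity which is not excluded here; higher percent means less beta-gal luminescence so fewer parasites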
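assay system = mouse NIH/3T3 fibroblasts infected with β-gal-expressing T. cruzi Tulahuen C4 | input = 5,000 NIH/3T3 host cells per well | buffer or medium = DMEM plus 2% FBS | timing = 3 h host attachment, then at least 90 h co-culture | measured by = GalScreen luminescence, 60 min | evaluation = luminescence reflecting intracellular parasite burden, expressed as percent inhibition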
Mdm2 MdmX PPI: inhibitors of human Mdm2-MdmX association, primary screen, cell-based, luminescence, split luciferase, SaOS-2, uHTS; Protein Mdm4 (Homo sapiens) + E3 ubiquitin-protein ligase Mdm2 (Homo sapiens), …; SaOS-2 split-luciferase Mdm2/MdmX complementation; inhibition, % at 8 µM; 330,000 compounds, 3% hits;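 active = inhibition of at least 50% at 8 µM in the primary screen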
Target sequence (O15151 whole entry, looked up): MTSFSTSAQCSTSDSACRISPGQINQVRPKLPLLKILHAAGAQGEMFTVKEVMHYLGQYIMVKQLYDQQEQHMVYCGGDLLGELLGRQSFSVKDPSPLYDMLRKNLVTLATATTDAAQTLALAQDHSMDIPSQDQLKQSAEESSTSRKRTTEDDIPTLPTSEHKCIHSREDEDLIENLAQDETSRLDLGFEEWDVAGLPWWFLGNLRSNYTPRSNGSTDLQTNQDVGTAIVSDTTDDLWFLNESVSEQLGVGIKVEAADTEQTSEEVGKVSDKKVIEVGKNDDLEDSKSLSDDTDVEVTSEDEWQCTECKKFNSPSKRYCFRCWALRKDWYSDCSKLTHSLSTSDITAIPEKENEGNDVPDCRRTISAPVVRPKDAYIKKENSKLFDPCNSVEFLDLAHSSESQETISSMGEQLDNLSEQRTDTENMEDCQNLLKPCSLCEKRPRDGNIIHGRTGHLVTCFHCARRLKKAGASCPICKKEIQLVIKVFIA
Target sequence (Q00987 whole entry, looked up): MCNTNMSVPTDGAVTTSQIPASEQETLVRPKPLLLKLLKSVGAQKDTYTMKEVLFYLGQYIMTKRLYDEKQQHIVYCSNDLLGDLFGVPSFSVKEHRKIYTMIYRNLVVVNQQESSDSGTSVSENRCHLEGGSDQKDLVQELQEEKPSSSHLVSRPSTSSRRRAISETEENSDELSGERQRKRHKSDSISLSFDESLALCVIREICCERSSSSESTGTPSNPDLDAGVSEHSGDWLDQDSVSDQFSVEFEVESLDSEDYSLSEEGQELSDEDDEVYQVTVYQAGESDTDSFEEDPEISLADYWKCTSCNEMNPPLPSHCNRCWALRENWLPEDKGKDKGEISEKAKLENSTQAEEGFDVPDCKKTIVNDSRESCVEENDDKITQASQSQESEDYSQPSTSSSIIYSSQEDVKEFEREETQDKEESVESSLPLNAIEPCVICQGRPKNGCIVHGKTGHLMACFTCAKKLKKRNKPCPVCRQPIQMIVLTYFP
Of the large screens only hits and unclear results are named; the others gave an inactive call. Shown are actives, neighbours in structure and some others; about 9.4% of the full set was active somewhere.

COc1ccccc1NC(=O)C(C)N1C(=O)c2ccccc2C1=O (stereo not given)	none (no result: Lmaj promast)
COc1ccc(-c2cc(CS(=O)(=O)c3ccccc3)on2)cc1	none
O=C(COc1ccc(Cl)cc1Cl)NNC(=S)NC(=O)c1ccco1	SKKanGAS inh 95 (no result: Lmaj promast)
Nc1c(S(=O)(=O)c2cccs2)c2nc3ccccc3nc2n1CCc1ccccc1	Lmaj promast 76
Cc1c(C(=O)OCc2nc3ccsc3c(=O)[nH]2)oc2ccccc12	none (no result: SKKanGAS inh, Lmaj promast, T cruzi inh)
CC1CCCN(C2=NC(=O)/C(=C/c3cn(-c4ccccc4)nc3-c3cccc(S(=O)(=O)N(C)C)c3)S2)C1 (stereo not given)	Lmaj promast 69
NC(=O)C1CCCN(S(=O)(=O)c2ccc3ccccc3c2)C1 (stereo not given)	none (no result: Lmaj promast)
N=C1C(c2ccccc2)=C(O)CN1c1cccc(S(=O)(=O)N2CCCCC2)c1	none (no result: Lmaj promast)
O=C(N/N=C/c1cc([N+](=O)[O-])c(N2CCOCC2)cc1N1CCOCC1)c1cccnc1	none
CC1(C)CC(=O)C(CCC(=O)c2ccccc2)C(C)(C)N1 (stereo not given)	Lmaj promast 90.0
COc1ccc(-c2cc3nc(-c4ccccc4)cc(N4CCCC(O)C4)n3n2)cc1 (stereo not given)	SKKanGAS inh 54, CSC inhib 94, T cruzi inh inconclusive
O=C(Nc1ccc(Cl)cc1)Nc1nnc(-c2ccncc2)s1	CSC inhib 91, Beta cell apopt 99 (no result: Mdm2 MdmX PPI)
COc1ccc(C(CNC(=O)c2oc3c(Cl)cccc3c2C)N2CCCC2)cc1 (stereo not given)	none (no result: Lmaj promast)
Cc1ccc(-c2nn(-c3ccccc3)cc2/C=N/n2c(-c3cccs3)n[nH]c2=S)cc1	SKKanGAS inh 55 (no result: Lmaj promast)
CC(Nc1nc(-c2ccncc2)nc2ccccc12)c1ccccc1 (stereo not given)	T cruzi inh 61 (no result: Lmaj promast)
CC(OC(=O)c1ccccc1NS(=O)(=O)c1cccc(N)c1)C(=O)N(C)Cc1ccccc1 (stereo not given)	Lmaj promast 82
COc1ccccc1CNC(=O)N1CCN(c2ccccc2Cl)CC1	none (no result: Lmaj promast)
COc1nc(Nc2ccc(C(C)C)cc2)nc(OC)n1	Lmaj promast 86
CC(C)(C)c1ccc(C(=O)NC(=S)NNC(=O)COc2ccccc2)cc1	SKKanGAS inh 91 (no result: Lmaj promast)
Cc1cc(/C=N/N2CCN(C)CC2)c(C)n1-c1ccccc1F	T cruzi inh 67
S=C(c1cn(CCOc2ccccc2)c2ccccc12)N1CCCC1	Lmaj promast 98
CCC(=O)c1cc(F)c(N2CCN(S(=O)(=O)c3ccccc3)CC2)cc1C	Lmaj promast 64
O=c1ccc2cc(S(=O)(=O)Nc3ccc(Br)cc3)ccc2o1	none (no result: Lmaj promast)
O=C1CC(c2cccc(Cl)c2)Cc2nc(N3CCN(c4ccccc4)CC3)ncc21 (stereo not given)	none
CCOC(=O)c1ccc(NC(=O)c2ccc(CN3CCOCC3)cc2)cc1	Lmaj promast 84.1
Cc1ccc(O)c(N=NC2=C(O)CC(C)(C)CC2=O)c1	Lmaj promast 99 (no result: Beta cell apopt)
O=S(=O)(Cc1ccccc1)N1CCN(C2Cc3ccccc3C2)CC1	Lmaj promast 52
CN(C)S(=O)(=O)c1cccc(NC(=O)COc2nc3ccccc3nc2N2CCOCC2)c1	Lmaj promast 56
CCCCCCCC(=O)NC1=NC(=O)C(C)(C)S1	none (no result: Lmaj promast)
COc1ccccc1CN1CCC(n2nccc2NC(=O)CCCc2ccccc2)CC1	none (no result: Lmaj promast)
CCC(c1nnc(SCC(=O)Nc2ccc(C(C)=O)cc2)n1C1CCCCC1)N(C)C (stereo not given)	Lmaj promast 61.2
Cc1ccc(C2=NN(S(=O)(=O)c3ccccc3)C(c3ccccc3O)C2)cc1 (stereo not given)	Lmaj promast 97 (no result: CSC inhib, Beta cell apopt, Mdm2 MdmX PPI)
CCN(CC)CCN1C(=O)c2ccccc2NC1c1ccc(C)cc1 (stereo not given)	Lmaj promast 57
O=C(NC1CC1)C1=C[C@@H](c2ccc(Br)cc2)C[C@@H](OCc2ccc(CO)cc2)O1	none (no result: Lmaj promast)
Cc1ccc(/C=C/C(=O)Nc2sc(C)c(C)c2C(=O)OC(C)C)o1	Lmaj promast 51
Cn1c(/C(C#N)=C/C2CC=CCC2)nc2ccccc21 (stereo not given)	Lmaj promast 79
CCCOc1ccc2c3c(c(=O)oc2c1OCCC)CCCC3	Beta cell apopt 99.9, Lmaj promast 54.4 (no result: CSC inhib)
O=C(C1CCCN(Cc2ccc3c(c2)OCO3)C1)N1CCCC1 (stereo not given)	none
Cn1c(=O)c(=O)n(C)c2cc(S(=O)(=O)Nc3ccc(OC(F)(F)F)cc3)ccc21	Lmaj promast 99
COc1ccc(C(=O)OCC(=O)Nc2ccc(N3CCOCC3)cc2)cc1OC	none (no result: SKKanGAS inh, Lmaj promast, T cruzi inh)
CCc1ccc(N(CC(=O)NC2CCCCC2)C(=O)CCC(=O)Nc2ccccn2)cc1	none (no result: Lmaj promast)
O=C(NC1CCN(Cc2ccccc2)CC1)c1ccc(S(=O)(=O)NCc2ccco2)cc1	Lmaj promast 78, T cruzi inh 73
CCCN(CCC)CCCNC(=S)Nc1ccc2nc3n(c(=O)c2c1)CCCCC3	Lmaj promast 61
COc1cc(/C=N/NC(=O)CSc2cc(C)c(Br)cc2C)ccc1O	none
CC(=O)N1CC(=O)N(Cc2ccccc2)/C(=C/c2ccccc2)C1=O	none
NNC(=O)c1ccc2nc(-c3ccc(Br)cc3)cn2c1	Lmaj promast 54
O=C1CCCC2=C1C(c1ccc(Cl)cc1)C1C(=O)c3ccccc3C1=N2 (stereo not given)	Lmaj promast 57.0
O=C(c1cc(-c2ccco2)on1)N1CCN(c2ccccc2)CC1	CSC inhib 84
C=CCNCCOCCOc1ccc(C)cc1[N+](=O)[O-]	Lmaj promast 81.3 (no result: Beta cell apopt)
Nc1c(C(=O)Nc2ccc3c(c2)OCCO3)nnn1Cc1ccc(Br)cc1	none (no result: Lmaj promast)
O=C(O)CCNS(=O)(=O)c1cccc2nsnc12	none (no result: SKKanGAS inh, Lmaj promast, T cruzi inh)
CCN(CC)S(=O)(=O)c1cccc(C(=O)OCC(=O)NC(C)c2ccccc2)c1 (stereo not given)	none
COc1ccc(NC(=O)Nc2cccc3c2O[C@H](CN(C)C(=O)Nc2c(C)noc2C)[C@@H](C)CN([C@H](C)CO)C3=O)cc1	none (no result: SKKanGAS inh, CSC inhib, Lmaj promast, T cruzi inh)
CCN(CC)S(=O)(=O)c1ccc(C)c(NC(=O)COC(=O)CN2C(=O)NC(C)(C)C2=O)c1	none (no result: Lmaj promast)
O=C(CC1C[C@H](C(=O)N2CCOCC2)[C@@]2(CCC3CCCC3)c3[nH]c4ccccc4c3CCN2C1=O)NCc1ccco1 (stereo not given in full)	none (no result: SKKanGAS inh, Lmaj promast, T cruzi inh)
CCc1ccc(CN(Cc2cccnc2)C(=O)/C=C/c2ccc(OC)cc2)cc1	T cruzi inh 64 (no result: Lmaj promast)
C[C@@H]1CN([C@H](C)CO)C(=O)c2cc(NC(=O)c3ccncc3)ccc2O[C@@H]1CN(C)C(=O)Nc1ccccc1	none (no result: SKKanGAS inh, Lmaj promast, T cruzi inh)
CCn1c(=NC(=O)CS(=O)(=O)c2ccc(F)cc2)sc2cccc(OC)c21	none (no result: Beta cell apopt, Lmaj promast)
O=C(Nc1ccccc1)N1N=C(c2ccc(F)cc2)CC1c1ccc(F)cc1 (stereo not given)	Lmaj promast 92

Compound activity (PubChem)
